Jurkat tox 60K = cytotoxicity toward Jurkat cells. inhibition, % at 4 µM. Jurkat E6.1 viability, ATP luminescence, 48 h. AID 463. 1.2% of 56,000 active;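 active means inhibition above the mean inhibition of all tested compounds plus 3 SD, cut at about 28% in these data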
HUVEC inhibit = blocks proliferation of human endothelial cells; HUVEC proliferation, CellTiter-Glo luminescence, 72 h; active compounds read low; viability, % at 10 µM (by protocol); 1.1% of 86,000 active;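 active means viability at or below 30%; inactive means viability above 30%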;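 further: 100% = median luminescence of DMSO-only cell control wells on each plate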
Fibroblast inh = blocks proliferation of human lung fibroblasts | LL 47 human lung fibroblast viability, ATP luminescence; active compounds read low | viability, % at 10 µM | 1.1% of 85,000 active | AID 719;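 active means viability at or below 50% in the single dose screen; inactive means viability above 50%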;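 further: compound exposure lasted 72 h before the ATP readout; 100% = median luminescence of untreated cell-only wells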
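Material: human LL 47 lung fibroblast cells; quantity: 1,150 cells/well; medium: IMEM plus 15% FBS; doses: 0.1% DMSO in all compound wells; timing: overnight attachment after seeding, then 72 h compound exposure at 37 °C; detection: CellTiter-Glo luminescence; measure: % viability of median cell-only signal; controls: cell-only wells, no compound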
H69AR growth 86K = blocks growth of human H69AR lung tumor cells; viability, % at 10 µM; H69AR lung tumor viability, ATP luminescence, 72 h; active compounds read low; 6% of 85,000 active;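 active means viability at or below 40%; inactive means viability above 40%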;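 further: multidrug resistant small cell line overexpressing MRP-1 efflux transporter; 100% = mean luminescence of untreated control wells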
tolC growth inh = growth inhibitors of E. coli BW25113 tolC mutant. OD615. growth inhibition, % at 10 µM (by protocol). 2.2% of 65,000 active. AID 573;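 active means growth inhibition at or above a cutoff equal to the mean over every tested compound plus 3 SD, cut at about 60% in these data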;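 further: growth measured after 20 h incubation at 37 °C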
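Test system: E. coli BW25113 ΔtolC::kan bacteria | Medium: Kanamycin-containing LB broth (50 µg/mL) | Dosing: One dose of 10 µM final | Times: 20 h incubation with compound, 37 °C | Detection: Optical density read at 615 nm | Read-out basis: Percent growth inhibition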
E coli WT exp = blocks growth of wild type E. coli BW25113; OD600 absorbance; growth inhibition, % at 100 µM; 0.15% of 98,000 active; AID 710;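 active means growth inhibition above about 50% at one test dose, limit read from the data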;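 further: growth measured after 20 h incubation at 37 °C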
The depositor's hits bear a star; . = no result given. Only some compounds are listed: those with a hit (about 6.4% of all), similar ones and a draw of the others.

SMILES | Jurkat tox 60K | HUVEC inhibit | Fibroblast inh | H69AR growth 86K | tolC growth inh | E coli WT exp
Cc1ccc(-c2nnc(Cc3ccc(Cl)cc3)o2)cc1 | . | 123 | 109 | 98 | . | 1
CCN(CC)S(=O)(=O)c1cccc(-c2nnc(C(=O)c3ccc(C(F)(F)F)cc3)o2)c1 | 8 | 93 | 102 | 65 | -8 | -12
Cc1cc(N2CCC(C)CC2)n2ncc(-c3ccccc3)c2n1 | -2 | 89 | 86 | 53 | 53 | -20
COc1cc2c(cc1OC)C(c1ccc(-c3ccccc3Cl)o1)=NCC2 | . | 68 | 82 | 30* | . | 8
OCCN1CCN(CCCN2c3ccccc3Sc3ccc(C(F)(F)F)cc32)CC1 | . | 2.9* | 47* | 0.8* | 10 | .
O=C1OC(Nc2ccc3c(c2)OCO3)c2ccccc21 (configuration not stated) | . | 56 | 49* | 16* | -2 | -4
COc1cccc(C(=O)Nc2ccc(NC(=O)C(C)(C)C)cn2)c1 | . | 100 | . | 37* | -8 | 9
N#Cc1c(NC(=O)c2cc(C3CC3)on2)sc2c1CCC2 | 3 | 61 | 99 | 33* | 4 | 1
CCN(CC)S(=O)(=O)c1ccc(C(=O)Nc2cc(C)cc(C)c2)cc1 | . | 66 | 103 | 92 | . | -1
COc1ccc(Cl)cc1S(=O)(=O)n1cnc2ccccc21 | 53* | 58 | 80 | 17* | 11 | 1
CCCCS(=O)(=O)/C=C\C1C2C=CC(C2)C1S(=O)(=O)CCCC (configuration not stated) | 6 | 102 | 94 | 83 | -13 | -3
CC(C)(C)n1nnnc1C(c1cccs1)N(Cc1ccccc1)Cc1cccnc1 (configuration not stated) | 4 | 87 | 86 | 53 | 80* | -9
COc1cc2c(cc1NC(=O)CSc1nnc(COc3ccc(Cl)cc3)n1C)oc1ccccc12 | . | 70 | 90 | 91 | . | -12
CCCn1c(=N)n(CC(=O)OCC)c2ccccc21 | -8 | . | . | . | -8 | 4
CCCCCCOC(=O)C(C#N)c1nc2ccccc2nc1N1CCN(CC)CC1 (configuration not stated) | -10 | 4.3* | 84 | 88 | 57 | 17
Cc1cc2cc(C(c3nnnn3CC3CCCO3)N3CCCc4ccccc43)c(=O)[nH]c2cc1C (configuration not stated) | -7 | 79 | 99 | 103 | 60 | -9
CC(C)COC(=O)c1ccc2c(c1O)C(=O)c1ccccc1C2=O | . | 10* | 75 | 45 | . | -4
CCc1ccc(NC(=O)C(CC)Sc2nc3cc4c(cc3c(=O)n2Cc2ccco2)OCO4)cc1 (configuration not stated) | . | 35 | 28* | 9.8* | . | -3
O=C(CCNc1cccc(Cl)c1)c1ccco1 | 6 | 92 | 97 | 2.2* | 1 | -3
Cc1cc(NCCN2CCOCC2)n2ncc(-c3ccccc3)c2n1 | -9 | 96 | 93 | 25* | 14 | 4
O=C(O)CCC(C(=O)O)n1c(O)c(C2=c3ccccc3=NC2=O)sc1=S (configuration not stated) | 5 | 85 | 93 | 93 | -9 | 1
CCCc1nc2sc3ccccc3c(=O)c2c(=O)n1Cc1ccco1 | -7 | 78 | 86 | 62 | 70* | 10
COC(=O)c1c(NC(=O)c2ccccc2)sc(C(=O)c2ccccc2)c1C | . | . | . | . | . | -6
COc1cc(NS(=O)(=O)c2ccc(C)cc2C)cc(OC)c1OC | 39* | 87 | 94 | 24* | 9 | 14

Source: PubChem
